Format in all cases: functional
One test concerns MCF7. The test can be described thus: Antiproliferative activity against human breast cancer MCF7 cell line. The procedure, abridged:
(§1)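 Part of the NCI ~60 human tumor cell line panel screen. Each compound was tested at five concentrations in 10-fold dilutions from 10^-4 to 10^-8 M. GI50 is read from dose-response curves as the molar concentration giving 50% inhibition of net cell growth, and is also reported as pGI50 (-log molar).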

The next test relates to SN12C. Kind of test: Antiproliferative activity against human renal SN12C cell line. The procedure, abridged:
as §1

For the next test, the system named is K562. The test can be described thus: Antiproliferative activity against human leukemia K562 cell line. Put shortly: as §1
A further test deals with SW-620. The test can be described thus: Antiproliferative activity against human colon SW620 cell line. Put shortly: as §1
For another test, the system named is SF-268. Kind of test: Antiproliferative activity against human CNS SF268 cell line. Put shortly:
as §1

The next test relates to UACC-62. The test can be described thus: Antiproliferative activity against human melanoma UACC62 cell line. The procedure, abridged: as §1
A further test relates to NCI-H23. Kind of test: Antiproliferative activity against human lung NCI-H23 cell line. The procedure, abridged: as §1

One may read the GI50 as the concentration at which growth is held to half of that of the control. Consider `O=C(Oc1ccccc1Cl)c1ccccc1Nc1cccc(C(F)(F)F)c1`, for which the GI50 with MCF7 is 33.9 µM; with SN12C it was 23.4 µM; with K562, 2.69 µM; with SW-620, 8.13 µM; in the test with SF-268 it was 20.4 µM; with UACC-62, 17 µM. Also, in the test on NCI-H23, it took 20 µM to inhibit growth by half (GI50).

Take `O=C(Oc1ccc(Cl)cc1)c1ccccc1Nc1ccnc(C(F)(F)F)c1`: the GI50 in the test on MCF7 is 3.72 µM; in the test with SN12C, 2.95 µM; in the test with K562, 3.63 µM; in the test on SW-620, 6.61 µM; in the test with SF-268, 4.37 µM; in the test with UACC-62, 2.63 µM. Further, in the test with NCI-H23, the GI50 was 2.82 µM.

Turning to `O=C(Oc1ccc(Cl)cc1Cl)c1ccccc1Nc1ccnc(C(F)(F)F)c1`, the GI50 with MCF7 was 3.63 µM; in the test on SN12C it was 3.02 µM; in the test on K562, 3.02 µM; in the test with SW-620, 4.57 µM; in the test on SF-268, 3.09 µM; with UACC-62 it was 2.29 µM. Besides, it took 3.55 µM to inhibit growth in the test with NCI-H23 by half (GI50).

As to `O=C(Oc1cccnc1)c1ccccc1Nc1ccnc(C(F)(F)F)c1`, the GI50 in the test with MCF7 is 0.0457 µM; with SN12C, 0.0708 µM; in the test on K562, 0.0427 µM; with SW-620 it was 0.0407 µM; in the test with SF-268 it was 0.331 µM; with UACC-62, 0.288 µM. The GI50 in the test on NCI-H23 was 0.0363 µM.

For `O=C(Oc1cccnc1)c1cccnc1Nc1ccnc(C(F)(F)F)c1`, the GI50 with MCF7 was 2.69 µM; with SN12C, 6.46 µM; with K562 it was 5.13 µM; in the test with SW-620, 5.5 µM; in the test with SF-268, 5.62 µM; with UACC-62 it was 5.75 µM. For the same compound, the GI50 in the test on NCI-H23 is 6.31 µM.

As for `O=C(Oc1ccccc1Cl)c1cccnc1Nc1ccnc(C(F)(F)F)c1`, the GI50 was 3.63 µM in the test on MCF7; 4.07 µM with SN12C; 4.57 µM in the test with K562; 3.72 µM with SW-620; 10 µM with SF-268; 6.17 µM in the test with UACC-62. Also, in the test on NCI-H23, it took 8.71 µM to inhibit growth by half (GI50).

In the case of `O=C(Oc1c(Cl)cc(Cl)cc1Cl)c1ccccc1Nc1ccnc(C(F)(F)F)c1`, the 50% growth inhibitory concentration (GI50) with MCF7 is 4.68 µM; in the test with SN12C, 3.09 µM; with K562 it was 2.4 µM; with SW-620, 4.57 µM; in the test with SF-268 it was 3.89 µM; in the test on UACC-62, 1.74 µM. Further, growth with NCI-H23 was halved (GI50) at 2.57 µM.

`O=C(Oc1ccccc1Cl)c1ccccc1Nc1ccnc(C(F)(F)F)c1`: the GI50 in the test with MCF7 is 0.282 µM; with SN12C, 0.331 µM; in the test with K562, 0.0513 µM; with SW-620 it was 0.363 µM; in the test on SF-268, 2.24 µM; in the test on UACC-62, 0.309 µM. The compound further gave a 50% growth inhibitory concentration (GI50) with NCI-H23 of 0.257 µM.

Regarding `O=C(Oc1cccc(Cl)c1)c1ccccc1Nc1ccnc(C(F)(F)F)c1`, the GI50 with MCF7 is 4.79 µM; in the test with SN12C, 2.95 µM; in the test on K562, 3.24 µM; in the test on SW-620, 4.37 µM; in the test with SF-268 it was 3.02 µM; in the test with UACC-62, 2.04 µM. The compound also had a GI50 in the test with NCI-H23 of 2.4 µM.

With `COc1cccc(OC(=O)c2ccccc2Nc2ccnc(C(F)(F)F)c2)c1`, the GI50 is 7.24 µM with MCF7; 5.37 µM in the test with SN12C; 0.741 µM with K562; 4.07 µM in the test with SW-620; 4.68 µM with SF-268; 3.09 µM in the test with UACC-62. The 50% growth inhibitory concentration (GI50) in the test with NCI-H23 is 2.04 µM.

Source of the values: ChEMBL document CHEMBL1141187, “New potential anticancer agents based on the anthranilic acid scaffold: synthesis and evaluation of biological activity” (2005).
